Screens (PubChem)
This is a sample that favours compounds with a hit; in the whole collection about 5.8% have one here.
Pf Dd2 inh – inhibitors of Plasmodium falciparum Dd2 growth; P. falciparum Dd2 growth, SYBR Green, 72 h; active compounds read low; activity change, % at 10 µM; actives 2.3% (n = 94,000); in the data active = activity change below about -80%; inconclusive = no clear call, values can overlap the other calls
IDH1 R132H inh – blocks human IDH1 R132H reductase activity; diaphorase/resazurin fluorescence, 60 min; O75874; inhibition, % at 10 µM; actives 0.18% (n = 70,000); AID 624101; in the data active = inhibition above about 34%; inconclusive = no clear call, values can overlap the other calls; inactive = below about 11%;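 note: 0% = DMSO and 100% = no enzyme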
Target sequence (O75874 whole entry R132H): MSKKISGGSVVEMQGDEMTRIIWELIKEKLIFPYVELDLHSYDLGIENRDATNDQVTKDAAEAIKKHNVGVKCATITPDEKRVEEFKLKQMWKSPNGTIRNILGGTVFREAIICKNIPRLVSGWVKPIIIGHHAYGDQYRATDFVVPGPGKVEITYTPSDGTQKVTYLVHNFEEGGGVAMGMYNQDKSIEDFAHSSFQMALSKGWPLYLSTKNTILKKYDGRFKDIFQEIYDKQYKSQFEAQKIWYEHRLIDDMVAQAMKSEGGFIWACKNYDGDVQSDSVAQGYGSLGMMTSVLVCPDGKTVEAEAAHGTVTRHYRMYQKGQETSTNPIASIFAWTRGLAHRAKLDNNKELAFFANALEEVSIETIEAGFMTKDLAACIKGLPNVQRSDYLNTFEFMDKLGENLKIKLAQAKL
T cruzi growth-1 – inhibitors of T. cruzi proliferation | actives 5.9% (n = 77,000) | T. cruzi beta-gal in NIH3T3, GalScreen luminescence, 90 h | inhibition, % at 8.34 µM;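 active = mean inhibition above about 93%, with at least 55% of replicates each passing it, limit read from the data, passing the limit was not always enough; inconclusive = only one of those two conditions holds; inactive = neither condition holds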
GASC1 inh – inhibitors of human demethylase GASC-1 KDM4C; inhibition, % at 12.5 µM; Q9H3R0; actives 0.15% (n = 96,000); GST-KDM4C 2-372, H3K9me3 peptide, LANCE TR-FRET;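 active = mean replicate inhibition above about 25%, with at least 55% of replicates also reaching it, limit read from the data, passing the limit was not always enough; inconclusive = only one of those two conditions met; inactive = neither condition met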
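Test system – GST-tagged GASC-1 (JMJD2C) catalytic fragment, aa 2-372 · Medium – HEPES buffer, pH 7.5, plus ascorbate · Reagent – H3K9me3 peptide with Fe(II)/2OG · Compound – one test concentration per compound · Timing – 30 min reaction, 60 min detection, RT · Technique – TR-FRET with Eu antibody and ULight streptavidin, EDTA stop · Read-out basis – inhibition from TR-FRET ratio decrease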
T cruzi growth-2 – blocks T. cruzi growth in NIH3T3 host cells | shares compounds with T cruzi growth-1 | T. cruzi beta-gal in NIH3T3, GalScreen luminescence, 90 h | inhibition, % at 8.35 µM | actives 72% (n = 5,600) | AID 651739;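 active = mean replicate inhibition above about 95% and at least 55% of replicates individually reaching it, limit read from the data; inconclusive = only one of the two criteria is met; inactive = neither criterion is met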
T cruzi growth-3 – inhibitors of T. cruzi proliferation. shares compounds with T cruzi growth-1. T. cruzi beta-gal in NIH3T3, GalScreen luminescence, 90 h. inhibition, % at 2.09 µM. actives 21% (n = 5,600);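 active = mean inhibition above about 95%, with at least 55% of replicates also reaching it, limit read from the data; inconclusive = meets just one of the two conditions; inactive = meets neither condition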;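 note: plate controls were neutral control median for no effect and positive control median for full effect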
NIH3T3 tox – kills mouse NIH/3T3 fibroblasts; shares compounds with T cruzi growth-1; NIH/3T3 viability, CellTiter-Glo ATP luminescence, 90 h; cytotoxicity (signal decrease), % at 8.35 µM; actives 14% (n = 5,600); AID 651742;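 active = mean signal decrease across replicates above about 35% based on untreated-well scatter, with enough replicates individually passing, limit read from the data; inconclusive = no rule stated though some were filed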;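 note: 0% = median of neutral control wells and 100% = median of positive control wells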
3T3 cytotox 2 – NIH/3T3 (mouse) viability loss; NIH/3T3 viability, CellTiter-Glo ATP luminescence, 90 h; actives 56% (n = 5,600); shares compounds with T cruzi growth-1; inhibition, % at 24.9 µM;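 active = mean loss of cell viability signal at or above a set limit, and enough replicates individually reaching it; inconclusive = meets only the mean limit or only the replicate share; inactive = meets neither condition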;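 note: 0% = median of neutral control wells and 100% = median of positive control wells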
Active calls of the source: *; u = inconclusive; x = no result given.

SMILES | Pf Dd2 inh | IDH1 R132H inh | T cruzi growth-1 | GASC1 inh | T cruzi growth-2 | T cruzi growth-3 | NIH3T3 tox | 3T3 cytotox 2
COc1ccc(-c2ccc([C@@H]3[C@H](CO)N4CCCCN(C(=O)Cc5ccccc5)C[C@@H]34)cc2)cc1 | -30 | x | 99* | -2 | 104* | 78 | 26 | 106*
N#Cc1ccc(-c2ccc([C@@H]3[C@H](CO)N4CCCCN(C(=O)Cc5ccccc5)C[C@@H]34)cc2)cc1 | -26 | x | 92 | 0 | x | x | x | x
CCC(C)[C@H]1C(=O)O[C@H](C(C)C)C(=O)N(C)[C@@H](C(C)C)C(=O)O[C@H](C(C)C)C(=O)N(C)[C@@H](C(C)C)C(=O)O[C@H](C(C)C)C(=O)N1C (stereo partly specified) | x | 0 | x | x | x | x | x | x
O=C(Cc1ccccc1)N1CCCCN2[C@H](CO)[C@H](c3ccc(C#CC4(O)CCCC4)cc3)[C@@H]2C1 | 2 | x | 103* | -1 | 76 | 39 | 11 | 15
CC[C@H]1CN2CCc3cc(OC)c(OC)cc3[C@@H]2C[C@@H]1C[C@H]1NCCc2cc(O)c(OC)cc21 | x | 1 | x | x | x | x | x | x
O=C(Cc1ccccc1)N1CCCCN2[C@@H](CO)[C@@H](c3ccc(C#CC4(O)CCCC4)cc3)[C@@H]2C1 | -28 | x | 94 | 0 | x | x | x | x
O=C(Cc1ccccc1)N1CCCCN2[C@H](CO)[C@@H](c3ccc(C#Cc4ccccc4)cc3)[C@H]2C1 | -53 | x | 118* | 0 | 97* | 84 | 58* | 105*
O=C(Cc1ccncc1)N1CCCCN2[C@@H](CO)[C@@H](c3ccc(C#Cc4ccccc4F)cc3)[C@@H]2C1 | -62 | x | 66 | 0 | x | x | x | x
O=C(Cc1ccccc1)N1CCCCN2[C@@H](CO)[C@H](c3ccc(C#CC4(O)CCCC4)cc3)[C@@H]2C1 | -28 | x | 109* | 0 | 102* | 28 | 11 | 33*
COc1ccc2c(c1OC)CN1CCc3cc4c(cc3C1C2)OCO4 (stereo unspecified) | x | -3 | x | x | x | x | x | x
N#Cc1cccc(-c2ccc([C@H]3[C@H]4CN(C(=O)Cc5ccncc5)CCCCN4[C@H]3CO)cc2)c1 | -8 | x | 105* | 0 | 84 | 35 | -3 | 47*
O=C1Nc2cc(Cl)c(Cl)cc2N2CCNCC12 (stereo unspecified) | x | 2 | x | x | x | x | x | x
O=C(Cc1ccccc1)N1CCCCN2[C@H](CO)[C@H](c3ccc(-c4ccccc4)cc3)[C@@H]2C1 | 23 | x | 5 | -2 | x | x | x | x
COc1ccc2c(c[n+](C)c3c4cc5c(cc4ccc23)OCO5)c1OC | x | 101* | x | x | x | x | x | x
O=C(Cc1ccccc1)N1CCCCN2[C@@H](CO)[C@@H](c3ccc(-c4ccccc4)cc3)[C@@H]2C1 | -19 | x | u | -1 | 104* | 56 | 16 | 105*
O=C(Cc1ccccc1)N1CCCCN2[C@H](CO)[C@@H](c3ccc(C#Cc4ccccc4)cc3)[C@@H]2C1 | -40 | x | 106* | 2 | 100* | 70 | 3 | 106*
C#CCN1C(C)=C(C(=O)CCO)C(c2cccc(-n3oo3)c2)C(C(=O)OC)=C1C (stereo unspecified) | x | 0 | x | x | x | x | x | x
O=C(Cc1ccncc1)N1CCCCN2[C@@H](CO)[C@@H](c3ccc(-c4ccncc4)cc3)[C@@H]2C1 | 5 | x | 85 | 0 | x | x | x | x
CCCCC/C=C/C/C=C/C/C=C/C/C=C/CCCC(=O)NCCCC(=O)O | x | 0 | x | x | x | x | x | x
N#Cc1cccc(-c2ccc([C@H]3[C@H]4CN(C(=O)Cc5ccccc5)CCCCN4[C@H]3CO)cc2)c1 | -14 | x | u | 0 | 71 | -4 | 12 | 6
CC(=O)OC1CCC2(C)C(CC[C@@H]3[C@@H]2CCC2(C)C(C4=CC(=O)OC4)CCC32O)C1 (stereo partly specified) | x | -1 | x | x | x | x | x | x
O=C(Cc1ccncc1)N1CCCCN2[C@H](CO)[C@H](c3ccc(-c4ccncc4)cc3)[C@@H]2C1 | -75 | x | 102* | 1 | 50 | -25 | -2 | -10
O=C1/C(=C/c2ccccc2)C[C@@]2(O)C3Cc4ccc(O)c5c4[C@@]2(CCN3CC2CC2)[C@H]1O5 | x | 1 | x | x | x | x | x | x
COc1ccc(-c2ccc([C@H]3[C@H](CO)N4CCCCN(C(=O)Cc5ccccc5)C[C@@H]34)cc2)cc1 | -10 | x | 108* | -1 | 107* | 81 | 11 | 106*
O=C(Cc1ccncc1)N1CCCCN2[C@@H](CO)[C@@H](c3ccc(C#CC4(O)CCCC4)cc3)[C@@H]2C1 | -10 | x | 110* | 0 | 26 | -14 | -17 | -9
COc1ccc(-c2ccc([C@H]3[C@@H](CO)N4CCCCN(C(=O)Cc5ccccc5)C[C@@H]34)cc2)cc1 | -51 | x | 102* | 0 | 107* | 106* | 19 | u
CC1C/C=C/C2C3OC3(C)C(C)C3C(Cc4ccccc4)NC(=O)C23OC(=O)O/C=C/C(C)(O)C1=O (stereo unspecified) | x | 2 | x | x | x | x | x | x
N#Cc1cccc(-c2ccc([C@@H]3[C@H]4CN(C(=O)Cc5ccccc5)CCCCN4[C@H]3CO)cc2)c1 | -12 | x | 90 | 0 | x | x | x | x
